ADAM17 inh – inhibits human ADAM17. inhibition, % at 6.95 µM. recombinant ADAM17, EDANS/DABCYL FRET peptide cleavage. actives 0.83% (n = 370,000). P78536. AID 720648;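 active = inhibition above the mean of compounds lying between control limits plus 3 SD, set per campaign, cut at about 8.5% in these data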;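 note: 0% = DMSO-only wells as the low control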
Target sequence (P78536 215-824 limits assumed): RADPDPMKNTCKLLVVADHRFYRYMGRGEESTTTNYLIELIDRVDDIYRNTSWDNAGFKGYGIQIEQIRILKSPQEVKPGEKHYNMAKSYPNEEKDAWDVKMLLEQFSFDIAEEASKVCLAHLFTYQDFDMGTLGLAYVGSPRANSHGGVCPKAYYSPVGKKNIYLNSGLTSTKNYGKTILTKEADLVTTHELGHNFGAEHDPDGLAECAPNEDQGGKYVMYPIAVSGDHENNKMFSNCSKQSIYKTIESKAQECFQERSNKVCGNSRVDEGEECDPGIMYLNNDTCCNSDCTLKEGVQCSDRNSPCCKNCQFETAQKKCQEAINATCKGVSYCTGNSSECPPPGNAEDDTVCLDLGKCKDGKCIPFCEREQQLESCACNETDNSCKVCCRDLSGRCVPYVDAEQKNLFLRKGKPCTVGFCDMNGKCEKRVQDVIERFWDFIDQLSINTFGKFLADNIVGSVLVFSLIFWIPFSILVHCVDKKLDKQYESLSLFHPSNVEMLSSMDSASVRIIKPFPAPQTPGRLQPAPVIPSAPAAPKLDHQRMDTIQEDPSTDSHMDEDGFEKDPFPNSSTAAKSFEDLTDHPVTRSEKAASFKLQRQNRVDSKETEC
MPTP inh – blocks calcium-induced mitochondrial swelling | isolated mouse mitochondria, Ca2+ swelling absorbance, 30 min | inhibition, % at 10 µM | actives 1.4% (n = 360,000);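 active = inhibition of 50% or more, scaled per plate between neutral and stimulator controls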;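 note: 0% = DMSO wells given calcium and 100% = 1 mM EGTA wells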
MT1-MMP act inh – MT1-MMP (human) activation inhibition; P50281; HT1080 RFP-PRO-GFP cells, GFP/RFP ratio fluorescence, overnight; percent of plate control window, DMSO zero; actives 0.061% (n = 360,000); GFP/RFP ratio change, % at 20 µM; AID 651647;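 active = GFP/RFP ratio change of at least 30% with cell ATP level not reduced by more than half and red fluorescence within 50% of control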
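Compound: 20 µM single dose, 1% DMSO / System: HT1080 RFP-PRO-GFP cells / Controls: DMSO and RFP-L50D-GFP cell wells / Read-out basis: GFP/RFP fluorescence ratio / Schedule: overnight compound exposure at 37 °C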
ADAM10 inh – inhibitors of human ADAM10. inhibition, % at 7 µM. O14672. AID 720582. recombinant ADAM10, EDANS/DABCYL FRET peptide cleavage, 3 h. actives 0.62% (n = 370,000);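 active = inhibition above a per-campaign cutoff equal to the mean of compounds falling between control-based bounds plus 3 SD, cut at about 20% in these data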;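 note: 0% = DMSO wells while the 100% control is not disclosed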
NR3A LBD binder – modulates the human NR3A ligand-binding domain; NR3A LBD differential scanning fluorimetry, Tm shift; 0% = protein alone, 100% = glycine-bound protein; Tm shift relative to glycine control, % at 25 µM; actives 2.5% (n = 340,000); AID 1259313;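 active = melting temperature shift of at least 10% of the positive control shift, at one fixed dose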
SKN-1 block – blocks SKN-1 activity in C. elegans | actives 0.49% (n = 360,000) | inhibition, % at 21.8 µM | C. elegans VP596 Pgst-4::GFP/RFP ratio, acrylamide-induced, 24 h;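 active = interference check ratio from 0.5 to 1.5 plus GFP to RFP signal ratio inhibition reaching or exceeding a fixed threshold, cut at about 30% in these data, passing the limit was not always enough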
The depositor's hits bear a star; i = inactive; / = not tested or not shown. Only some compounds are listed: those with a hit (about 4.7% of all), similar ones and a draw of the others.

SMILES	ADAM17 inh	MPTP inh	MT1-MMP act inh	ADAM10 inh	NR3A LBD binder	SKN-1 block
COc1cc(/C=N/NC(=O)c2sc(N)c(C#N)c2C)ccc1O	-7.0	5.0	-4.5	-4.5	14.8*	-10.5
NNC(=O)c1csc(-c2cccc(C(F)(F)F)c2)n1	-2.5	1.6	-2.0	-4.6	0.8	-1.5
OCc1ccc(-c2nn(Cc3ccccc3)c3ccccc23)o1	-55.0	-0.9	3.8	-199.4	-1.3	-4.0
O=C(Nc1nc2ccccc2s1)c1ccc(F)cc1	-2.4	-0.7	1.6	-10.7	0.2	17.4
CSc1cc(-c2ccco2)oc1C(=O)c1ccco1	-6.2	2.9	-3.0	-13.6	1.3	35.7*
COC(=O)c1sc(NC(=O)CC(C)C)c(C(=O)OC)c1C	0.2	1.5	3.3	15.8	21.1*	15.4
O=[N+]([O-])c1cc(CN2CCOCC2)c2cccnc2c1O	/	/	/	/	-6.8	/
COc1ccc(NC(=O)CC2C(=O)N(c3ccc(Cl)cc3)C(=S)N2CCc2ccccn2)cc1 (centres undefined)	7.3	1.6	11.2	19.5	-0.1	3.8
O=[N+]([O-])c1ccc(S(=O)(=O)NCC(c2ccc3c(c2)OCO3)N2CCOCC2)cc1 (centres undefined)	-1.2	1.3	0.5	-4.5	/	-1.6
COc1ccccc1NC(=O)Nc1nc2ccc(S(N)(=O)=O)cc2s1	-1.8	-1.0	0.5	-2.6	20.1*	13.2
Cc1ccc(S(=O)(=O)NCC(c2ccco2)N2CCc3ccccc32)cc1 (centres undefined)	5.0	-0.1	-2.4	4.1	15.5*	9.5
COc1ccccc1Nc1nc(C)c(C(=O)Nc2ccccc2)s1	-4.5	-2.3	4.9	-18.2	24.7*	2.3
Cc1ccc(NCCC(=O)c2cccs2)cc1C	-1.4	1.5	-6.4	-7.5	-0.5	-2.9
N#Cc1c(NC(=O)c2nc3ncccn3n2)sc2c1CCCCC2	3.0	0.6	5.7	-1.4	18.3*	10.8
CCC(=O)NC(NC(=S)Nc1ccccc1Br)C(Cl)(Cl)Cl (centres undefined)	0.0	3.4	-3.2	-9.0	1.6	4.4
CN=C(Nc1cccnc1)c1ccccc1	0.1	-0.4	0.4	-11.4	0.9	3.2
O=C(O)c1ccc(Cl)cc1Nc1nc2cc(Cl)ccc2o1	-2.5	5.6	1.0	-5.4	13.5*	24.7
Cc1ccc(NC(NC(=O)c2cccs2)C(Cl)(Cl)Cl)cc1C (centres undefined)	5.1	1.2	-0.6	11.6	11.6*	19.5
Cc1cccc(C(=O)N2CCN(c3ccc([N+](=O)[O-])c(N4CCOCC4)c3)CC2)c1	-0.8	0.1	8.5	1.5	-1.4	-21.9
C[C@H](CO)N1C[C@H](C)[C@@H](CN(C)C(=O)Nc2ccc(C(F)(F)F)cc2)OCc2cn(nn2)CCCC1=O	-4.1	/	/	-12.8	/	/
Cn1c(N)c(C(=O)COC(=O)c2cccc(S(=O)(=O)N3CCCCC3)c2)c(=O)n(C)c1=O	3.4	-0.7	3.2	0.9	-4.4	4.9
CSc1ccc(Cl)c(C(=O)OCC(=O)NC2CC2)c1	-16.3	-3.7	3.7	-53.0	11.7*	-16.7
Cn1c(Nc2ccccc2)nc2ccccc21	-5.8	1.4	4.6	2.8	12.0*	-11.3
CCS(=O)(=O)N1CCC(C(=O)NCCc2ccc(C)cc2)CC1	-4.7	0.0	12.7	-5.9	-0.9	-0.3
COc1ccccc1Cc1c(-c2cccc(Br)c2)nc2ccc(C)cn12	-2.0	/	/	-45.1	/	/
Nc1ccc2nc(-c3ccccc3)[nH]c2c1	i	0.5	11.3	i	-5.0	-5.1
CC(NC(=O)c1ccccc1NS(C)(=O)=O)c1ccccc1 (centres undefined)	-67.3	-3.6	0.7	-225.9	19.7*	20.2
COC(=O)c1cc(S(=O)(=O)N2CCCCC2C)c[nH]1 (centres undefined)	4.0	-0.9	-2.2	-2.8	8.2	-4.0
COc1ccc(Cl)cc1NC(=O)c1cc(-c2cc(C)ccc2O)n[nH]1	-0.5	41.3	8.8	-5.7	300.5*	-9.3

Screening data as filed in PubChem BioAssay.
